# Experimental data from ChEMBL document CHEMBL1126866, “TSAO analogues. 3. Synthesis and anti-HIV-1 activity of 2',5'-bis-O-(tert-butyldimethylsilyl)-beta-D-ribofuranosyl 3'-spiro-5''-(4''-amino-1'',2''-oxathiole 2'',2''-dioxide) purine and purine-modified nucleosides” (J Med Chem, 1993).
# What was measured:
# MT4 = assay: Cytotoxic concentration required to inhibit the viability of MT-4 cells; format: functional; settings: Homo sapiens
# How it was run: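 Mock-infected MT-4 cells (5×10^5 cells/mL) were cultured with serial dilutions of test compound for 5 days. Viable cells were counted by trypan blue staining. CC50 = concentration reducing the number of viable mock-infected MT-4 cells by 50%.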
# [1] = Effective concentration required to inhibit HIV-1 induced cytopathicity in MT-4 cells; format: functional, cell-based; settings: Human immunodeficiency virus 1, MT4
# How it was run: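 MT-4 cells (5×10^5 cells/mL) were infected with HIV-1 at 100 CCID50 per mL of cell suspension and incubated with serial compound dilutions for 5 days. Viable cells were counted by trypan blue staining. EC50 = concentration reducing virus-induced loss of viable MT-4 cells by 50%.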
# [2] = tested on: Human immunodeficiency virus 1; assay: Selectivity index expressed as the ratio of CC50/EC50 of MT-4 cell lines
# [3] = tested on: Human immunodeficiency virus 2; assay: Effective concentration required to inhibit HIV-2 induced cytopathicity in MT-4 cells; format: functional, organism-based; settings: Human immunodeficiency virus 2, MT4
# CCRF-CEM = assay: Effective concentration required to inhibit HIV- induced giant cell formation in CEM cells; format: functional, cell-based; settings: Homo sapiens
# How it was run: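 CEM cells (5×10^5 cells/mL) were infected with HIV-1 at 100 CCID50 per mL of cell suspension and mixed with compound dilutions. Syncytia were scored microscopically after 4 days. EC50 = concentration reducing syncytium number by 50%.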
Compound,EC50 [1],EC50 [3],EC50 (CCRF-CEM),CC50 (MT4),Selectivity index [2]
CC(C)(C)[Si](C)(C)OC[C@H]1O[C@@H](n2cnc3c(N)ncnc32)[C@H](O[Si](C)(C)C(C)(C)C)[C@]12OS(=O)(=O)C=C2N,0.278 µM,> 14 µM,,13 µM,47
Cn1cnc2c(ncn2[C@@H]2O[C@H](CO[Si](C)(C)C(C)(C)C)[C@@]3(OS(=O)(=O)C=C3N)[C@H]2O[Si](C)(C)C(C)(C)C)c1=O,0.514 µM,> 150 µM,0.101 µM,> 150 µM,>292
COc1ccc(C(Nc2ncnc3c2ncn3[C@@H]2O[C@H](CO[Si](C)(C)C(C)(C)C)[C@]3(OS(=O)(=O)C=C3N)[C@H]2O[Si](C)(C)C(C)(C)C)(c2ccccc2)c2ccccc2)cc1,> 100 µM,> 100 µM,,191 µM,<1.9
CC(C)(C)[Si](C)(C)OC[C@H]1O[C@@H](n2cnc3c(N)ncnc32)[C@H](O[Si](C)(C)C(C)(C)C)[C@@]12OS(=O)(=O)C=C2N,> 2.7 µM,> 2.7 µM,,7.3 µM,<2.7
COc1ccc(C(Nc2ncnc3c2ncn3[C@@H]2O[C@H](CO[Si](C)(C)C(C)(C)C)[C@@]3(OS(=O)(=O)C=C3N)[C@H]2O[Si](C)(C)C(C)(C)C)(c2ccccc2)c2ccccc2)cc1,> 100 µM,> 100 µM,,192 µM,<1.9
CCn1cnc2ncn([C@@H]3O[C@H](CO[Si](C)(C)C(C)(C)C)[C@@]4(OS(=O)(=O)C=C4N)[C@H]3O[Si](C)(C)C(C)(C)C)c2c1=O,0.604 µM,> 150 µM,0.172 µM,> 150 µM,>248
CC(C)(C)[Si](C)(C)OC[C@H]1O[C@@H](n2c(=O)[nH]c(=O)c3[nH]cnc32)[C@H](O[Si](C)(C)C(C)(C)C)[C@]12OS(=O)(=O)C=C2N,2.7 µM,> 7 µM,2.3 µM,14 µM,5.2
CC(C)(C)[Si](C)(C)OC[C@H]1O[C@@H](n2cnc3ncn([C@@H]4O[C@H](CO[Si](C)(C)C(C)(C)C)[C@@]5(OS(=O)(=O)C=C5N)[C@H]4O[Si](C)(C)C(C)(C)C)c3c2=O)[C@H](O[Si](C)(C)C(C)(C)C)[C@]12OS(=O)(=O)C=C2N,> 150 µM,> 150 µM,,> 150 µM,<1
CC(C)(C)[Si](C)(C)OC[C@H]1O[C@@H](n2cnc3ccccc32)[C@H](O[Si](C)(C)C(C)(C)C)[C@]12OS(=O)(=O)C=C2N,3.1 µM,> 7 µM,,15 µM,4.8

# Continued by falling EC50 [1], values first:
EC50 [1],EC50 [3],EC50 (CCRF-CEM),Compound,CC50 (MT4),Selectivity index [2]
0.389 µM,> 30 µM,0.646 µM,CN(C)c1ncnc2c1ncn2[C@@H]1O[C@H](CO[Si](C)(C)C(C)(C)C)[C@@]2(OS(=O)(=O)C=C2N)[C@H]1O[Si](C)(C)C(C)(C)C,15 µM,39
0.358 µM,> 7 µM,0.126 µM,CC(C)(C)[Si](C)(C)OC[C@H]1O[C@@H](n2cnc3[nH]c(=O)[nH]c(=O)c32)[C@H](O[Si](C)(C)C(C)(C)C)[C@]12OS(=O)(=O)C=C2N,13 µM,36
0.201 µM,> 100 µM,0.067 µM,Cn1cnc2ncn([C@@H]3O[C@H](CO[Si](C)(C)C(C)(C)C)[C@@]4(OS(=O)(=O)C=C4N)[C@H]3O[Si](C)(C)C(C)(C)C)c2c1=O,156 µM,776
0.177 µM,> 7 µM,0.074 µM,CC(C)(C)[Si](C)(C)OC[C@H]1O[C@@H](n2cnc3cncnc32)[C@H](O[Si](C)(C)C(C)(C)C)[C@]12OS(=O)(=O)C=C2N,13 µM,73
0.173 µM,> 7 µM,,CC(C)(C)[Si](C)(C)OC[C@H]1O[C@@H](n2cnc3ncnc(O)c32)[C@H](O[Si](C)(C)C(C)(C)C)[C@]12OS(=O)(=O)C=C2N,15 µM,86
0.158 µM,> 7 µM,,CC(C)(C)[Si](C)(C)OC[C@H]1O[C@@H](n2cnc3c(O)ncnc32)[C@H](O[Si](C)(C)C(C)(C)C)[C@]12OS(=O)(=O)C=C2N,14 µM,89
0.146 µM,> 7 µM,0.161 µM,CNc1ncnc2c1ncn2[C@@H]1O[C@H](CO[Si](C)(C)C(C)(C)C)[C@@]2(OS(=O)(=O)C=C2N)[C@H]1O[Si](C)(C)C(C)(C)C,14 µM,96
0.141 µM,> 30 µM,0.469 µM,COc1ncnc2c1ncn2[C@@H]1O[C@H](CO[Si](C)(C)C(C)(C)C)[C@@]2(OS(=O)(=O)C=C2N)[C@H]1O[Si](C)(C)C(C)(C)C,21 µM,149
